# Only some compounds are listed: those with a hit (about 4.6% of all), similar ones and a draw of the others.
# TAAR1 ag – human TAAR1 agonism | Q96RJ0 | CHO RD-HGA16 TAAR1, Fluo-8 calcium fluorescence; vehicle wells 0%, saturating PEA agonist 100% | activation, % at 3 µM | actives 0.99% (n = 360,000) | AID 624467;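 active = activation above the mean activation of all test compounds in the run plus 3 SD, cut at about 38% in these data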
#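 System: CHO RD-HGA16 cells carrying human TAAR1 plus Gα16; Incubation: 17-24 h seeding, 75 min 37 °C dye, 30 min RT; Measured by: Fluo-8 fluorescence, 5 s baseline then 140 s kinetic read; Control set: DMSO and PEA EC100; Replication: single well for each compound.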
# TAAR1 antagonist – human TAAR1 antagonism; CHO RD-HGA16 TAAR1, Fluo-8 calcium fluorescence, antagonist; inhibition, % at 3 µM; Q96RJ0; actives 1.5% (n = 360,000);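 active = inhibition above a per-plate cutoff, the mean inhibition of test compounds on that plate plus 3 SD, cut at about 49% in these data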
#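 System: RD-HGA16 CHO cells with stable hTAAR1 and Gα16 | Probe or stimulus: EC80 β-phenethylamine stimulus | Dosing: 3 µM, single point | Times: Dye loading 75 min at 37 °C, then 30 min room temperature | Measured by: Fluo-8 calcium-sensitive fluorescence | Read-out basis: % inhibition of agonist calcium response | Replicates: n of 1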
# GPR7 antag – antagonists of human GPR7 (neuropeptides B/W receptor 1). P48145. GPR7-expressing cells, fluorescence antagonist assay. inhibition, % at 4.4 µM. actives 1.1% (n = 290,000); in the data active = inhibition above about 16%, passing the limit was not always enough;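 note: cells stimulated with the agonist NPW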
# Target sequence (P48145 whole entry, looked up): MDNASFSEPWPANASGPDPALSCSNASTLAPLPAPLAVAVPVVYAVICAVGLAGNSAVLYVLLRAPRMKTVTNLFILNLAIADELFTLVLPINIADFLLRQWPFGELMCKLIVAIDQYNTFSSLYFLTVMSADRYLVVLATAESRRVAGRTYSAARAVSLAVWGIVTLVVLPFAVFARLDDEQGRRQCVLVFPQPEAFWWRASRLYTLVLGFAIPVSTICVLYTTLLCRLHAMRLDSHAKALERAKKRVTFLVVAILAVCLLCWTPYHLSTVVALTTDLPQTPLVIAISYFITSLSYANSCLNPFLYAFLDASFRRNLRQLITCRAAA
# OX1R antag-1 – antagonists of human orexin 1 receptor; O43613; CHO/OX1R cells, Fluo-8 calcium fluorescence, orexin A; inhibition, % at 5 µM; actives 0.43% (n = 330,000);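 active = inhibition above its plate's threshold, mean inhibition of all tested compounds on the plate plus 3 SD, cut at about 37% in these data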
# Target sequence (O43613 whole entry, looked up): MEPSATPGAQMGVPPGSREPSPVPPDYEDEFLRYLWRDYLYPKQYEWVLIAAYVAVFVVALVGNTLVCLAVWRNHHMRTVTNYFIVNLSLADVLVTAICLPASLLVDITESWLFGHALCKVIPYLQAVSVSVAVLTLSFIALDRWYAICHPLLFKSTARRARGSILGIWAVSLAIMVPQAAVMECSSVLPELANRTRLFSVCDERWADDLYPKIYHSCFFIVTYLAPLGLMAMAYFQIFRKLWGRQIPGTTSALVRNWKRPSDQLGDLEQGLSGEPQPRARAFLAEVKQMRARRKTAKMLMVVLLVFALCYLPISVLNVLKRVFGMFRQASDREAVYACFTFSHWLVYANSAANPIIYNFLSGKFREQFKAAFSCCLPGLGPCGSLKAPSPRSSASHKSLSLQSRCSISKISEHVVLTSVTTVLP
# CHO parental Ca – counter-screen: ATP calcium response change in parental CHO cells; actives 0.63% (n = 330,000); inhibition, % at 5.6 µM; parental CHO-K1, ATP-induced calcium, Fluo-8 fluorescence;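 active = inhibition above that plate's mean sample inhibition plus 3 SD, cut at about 26% in these data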
#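 Test system: parental CHO cells; detection: calcium-sensitive Fluo-8 fluorescence; evaluation: percent inhibition of calcium signal; also added: ATP as calcium-mobilizing challenge; repeats: one well per compound; control set: ATP-challenged DMSO wells low, unchallenged DMSO wells high; compound: single nominal dose of 5.6 µM per compound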
# OX1R antag-2 – antagonists of human orexin 1 receptor (OX1R) | actives 1.8% (n = 330,000) | AID 485270 | O43613 | OX1R-expressing cells, FRET antagonist read-out | inhibition, % at 6.6 µM; in the data active = inhibition mostly above about 38%, no sharp cut-off; inactive = mostly below about 40%
# TAAR1 ag confirm – human TAAR1 agonism, confirmed. AID 651783. shares compounds with TAAR1 ag. CHO RD-HGA16 TAAR1, Fluo-8 calcium fluorescence; scaled: DMSO 0%, maximal phenethylamine 100%. actives 82% (n = 2,400). activation, % at 3 µM;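 active = activation above a cutoff set at the run's mean compound activation plus 3 SD, cut at about 39% in these data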
# Ga16 ag counter – counter-screen for TAAR1 agonists: nonselective agonists in parental cells | shares compounds with TAAR1 ag | CHO-Ga16 parental, Fluo-8 calcium fluorescence; normalized to maximal ATP response, DMSO zero | activation, % at 3 µM | actives 50% (n = 2,400) | AID 651787;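 active = activation above the run cutoff, the mean activation over all tested wells plus 3 SD, cut at about 12% in these data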
# TAAR1 desens – counter-screen for human TAAR1 agonists: agonists that desensitize TAAR1. inhibition, % at 3 µM. CHO RD-HGA16 hTAAR1, Fluo-8 calcium, beta-PEA response inhibition. shares compounds with TAAR1 ag. actives 46% (n = 2,400);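 active = inhibition above the run cutoff, the mean inhibition of all test compounds plus 3 SD, cut at about 49% in these data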;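 note: beta-PEA stimulus applied at its EC80; loss of beta-PEA calcium signal after compound pretreatment read as receptor desensitization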
# Ga16 nonsel ant – counter-screen for TAAR1 agonists: nonselective Ga16 antagonists. shares compounds with TAAR1 ag. CHO-Ga16 ATP-induced calcium, Fluo-8 fluorescence. actives 39% (n = 2,400). inhibition, % at 3 µM. AID 651952;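 active = inhibition above the plate's mean compound inhibition plus 3 SD, computed per plate, cut at about 22% in these data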
# Numbers stand for hits; . = inactive; / = no result given.
SMILES,TAAR1 ag,TAAR1 antagonist,GPR7 antag,OX1R antag-1,CHO parental Ca,OX1R antag-2,TAAR1 ag confirm,Ga16 ag counter,TAAR1 desens,Ga16 nonsel ant
Cc1ccc(Nc2nc(N)nc(CN3CCc4ccccc4C3)n2)cc1,52.1,.,.,.,.,.,68.7,.,.,.
COC(=O)CCCn1c(C)cc(C(=O)CCl)c1C,.,.,.,.,.,.,/,/,/,/
COc1ccc(CCNC(=O)CCOc2ccc(C)cc2)cc1OC,.,.,.,.,.,.,/,/,/,/
O=C(COC(=O)c1ccc(Cl)cc1)NC1CCCCCC1,42.3,.,/,.,.,.,.,.,.,.
CCCc1cnc(Nc2nc(C(N)Cc3ccc(OC)cc3)cs2)nc1 (centres undefined),48.1,.,/,/,/,/,47.0,18.1,.,.
CCN(CC)CCNC(=O)c1ccc(NC(=O)c2cccc(S(=O)(=O)N3c4ccccc4CC3C)c2)cc1 (centres undefined),.,.,.,.,.,.,/,/,/,/
O=C(NC1CCCCC1)C(=S)NCCc1ccccc1,58.1,.,.,.,.,.,75.7,.,62.1,.
Cc1cc(C)nc(OC(C(=O)O)C(OCCc2ccccc2)(c2ccccc2)c2ccccc2)n1 (centres undefined),98.9,.,.,.,.,.,126.0,84.6,.,.
Cc1cc(-c2csc(N)n2)c(C)n1CCC(C)C,.,.,.,.,.,.,/,/,/,/
Nc1cc(OC(=O)c2c(F)cccc2Cl)nn1S(=O)(=O)c1ccccc1,54.2,.,.,.,.,.,50.7,22.3,.,.
NC(N)=N/N=C/c1ccccc1,63.5,88.6,.,.,.,.,91.5,.,93.5,.
CC(C)NC(=O)NC(=O)CN1C(=O)NC(Cc2c[nH]c3ccccc23)C1=O (centres undefined),.,.,.,.,.,.,/,/,/,/
NC(=S)N=Nc1c(O)[nH]c2ccccc12,.,.,.,.,.,.,/,/,/,/
COc1ccc(-c2ncn(CCc3ccccc3OC)c2C(C)C)cc1,.,.,/,/,/,/,/,/,/,/
COc1ccc(CN2C(=O)C(C)Nc3ncnc(N4CCc5ccccc5C4)c32)cc1 (centres undefined),53.0,.,/,/,/,/,43.8,.,.,.
C[C@H]1Cn2cnc(C(=O)NCC(=O)OC(C)(C)C)c2C(=O)N1,.,.,/,/,/,/,/,/,/,/
CN(c1cccnc1)c1ccc(NC(=O)Cc2c[nH]c3ccccc23)cc1Br,.,.,/,/,/,/,/,/,/,/
CCCCCOc1ccc(CSC(=N)N)cc1[N+](=O)[O-],59.2,.,.,.,.,.,104.4,58.5,69.3,29.3
Cc1cc(-c2csc(N)n2)c(C)n1CCc1ccccc1,78,.,.,.,.,.,102,.,89,.
CCN(CC)c1ccc(NC(=O)Nc2ccc(C(C)=O)cc2)cc1,.,.,.,.,.,.,/,/,/,/
Cc1nc2c(c(=O)c3ccccc3n2C)c(=O)n1-c1ccccc1,.,.,.,.,.,.,/,/,/,/
CCCCCCCCN1C(=O)[C@H](CC(=O)NCCc2ccccc2OC)C[C@@]2(C(=O)OC)CCCCC=C12,51,.,/,/,/,/,81,.,65,.
NC(N)=NN=C(c1ccc(F)cc1)c1ccc(C(F)(F)F)cc1,51,.,/,/,/,/,65,32,.,28
O=C1N=C(N2CCOCC2)S/C1=C\c1ccc(OS(=O)(=O)c2ccccc2)cc1,.,.,.,.,.,.,/,/,/,/
Cc1cccc(C)c1Cn1c(C)c(C(=O)NCc2ccc([N+](=O)[O-])cc2)sc1=O,62.0,48.9,/,/,/,/,46.6,28.7,52.7,41.1
SMILES,TAAR1 ag,TAAR1 antagonist,GPR7 antag,OX1R antag-1,CHO parental Ca,OX1R antag-2,TAAR1 ag confirm,Ga16 ag counter,TAAR1 desens,Ga16 nonsel ant
CCCCCc1c(-c2ccc(Br)cc2)ncn1CCc1ccccc1OC,71.0,.,/,/,/,/,74.1,.,.,25.5
C/C(=N\NC(=O)Cn1nc(C)c([N+](=O)[O-])c1C)c1ccc(Cl)s1,.,.,.,.,.,.,/,/,/,/
CCn1cc(S(=O)(=O)NCCc2ccccc2OC)cn1,45.6,.,.,.,.,.,59.5,.,.,.
Cc1cc(C(=O)N2CCCC(CO)(Cc3ccc(F)cc3F)C2)nn1C (centres undefined),.,.,/,/,/,/,/,/,/,/
CC(=O)Nc1ccc(NC(=O)c2ccc(COc3ccccc3Br)o2)cc1,.,.,.,/,/,/,/,/,/,/
CC(CNC(=O)C1CCCCC1C(=O)O)c1ccccc1 (centres undefined),/,/,.,.,.,.,/,.,/,.
COc1cc2c(C)nc3c(cnn3-c3ccccc3)c2cc1OC,.,.,.,.,.,.,/,/,/,/
CCc1cnc(Nc2nc(C(N)Cc3ccc(Cl)cc3)cs2)nc1 (centres undefined),51.2,.,/,/,/,/,70.1,31.8,.,28.0
FC(F)(F)c1cc(CCN2CCNC[C@H]2Cc2cccc3ccccc23)cc(C(F)(F)F)c1,83.7,95.1,/,.,.,.,50.7,28.4,.,40.0
CC12CCC3c4ccc(OCCCO)c([N+](=O)[O-])c4CCC3C1CCC2=O (centres undefined),.,.,/,/,/,/,/,/,/,/
COCc1cc(C)nc(N2CCNCC2)c1C#N,53,.,.,.,.,.,57,.,.,.
CCc1cc2c(NCCC(=O)O)nc(C)nc2s1,48.6,.,.,.,.,.,103.7,46.6,.,.
COc1cccc(C(c2sc3nc(C)nn3c2O)N2CCc3ccccc3C2)c1 (centres undefined),54.3,.,.,.,.,.,56.3,.,.,.
C#CCN(C[C@@H]1[C@@H](OC(=O)NCc2ccc(OC)c(OC)c2)[C@@H](OC(=O)NCc2ccc(OC)c(OC)c2)CN(C(=O)OC(C)C)N1C(=O)OC(C)C)S(=O)(=O)c1ccc(C)cc1,.,.,/,/,/,/,/,/,/,/
CCOC(=O)c1csc(NC(=O)CC2CCCC2)n1,.,.,.,.,.,.,/,/,/,/
COc1cc2c(cc1OC)CN(C(=S)Nc1ccc(C)cc1C)CC2,.,.,.,.,.,.,/,/,/,/
O=C(COC(=O)/C=C/c1ccc(Cl)cc1)Nc1ccccc1,62,.,.,.,.,.,.,.,.,.
Cc1ccsc1/C=N/NC(=O)Cn1nc(C)c([N+](=O)[O-])c1C,44.6,.,.,.,.,.,72.4,.,54.9,.
Cc1ccc(N2C(=O)c3cccc4c(N)ccc(c34)C2=O)c2cccnc12,230.2,79.2,18.8,73.8,65.5,.,105.3,126.2,61.4,68.5
C=CCC[C@H](Cc1ccc(F)cc1)C(=O)OC[C@H](Cc1c[nH]c2ccccc12)NC(=O)[C@@H](CC=C)CC(=O)NCCO,64.6,74.5,/,.,.,.,.,25.0,68.8,52.8
CCCc1c(-c2ccccc2)ncn1Cc1ccccc1OC,.,.,/,/,/,/,/,/,/,/
